{
  "source": "paper PMC3070847",
  "about": "(Bioorganic & medicinal chemistry letters, 2011)",
  "data": [
    {"molecular_target": "HIV-1 IN (Human immunodeficiency virus type 1 group M subtype B, UniProt P04585)", "assay": "Biochemical gel assay of HIV-1 IN", "settings": "IN IC50 3'-P, 3' processing function", "how_it_was_run": "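Recombinant HIV-1 integrase was used as the enzyme in the biochemical evaluation.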", "units": {"IC50": "µM"}, "values": [
      {"molecule": "CCc1c(C(=O)c2cc(C)cc(C)c2)n(COCCc2ccc(F)cc2)c(=O)n(O)c1=O", "note": "[Compound 22]", "IC50": "> 111"},
      {"molecule": "CCc1c(C(=O)c2ccccc2)n(COCc2ccc(F)cc2)c(=O)n(O)c1=O", "note": "[Compound 18]", "IC50": "> 111"},
      {"molecule": "CCOCn1c(C(=O)c2ccccc2)c(CC)c(=O)n(O)c1=O", "note": "[Compound 23]", "IC50": "> 111"},
      {"molecule": "CCc1c(C(=O)c2cc(C)cc(C)c2)n(COCc2ccc(F)cc2)c(=O)n(O)c1=O", "note": "[Compound 19]", "IC50": "> 111"},
      {"molecule": "CCc1c(C(=O)c2cc(C)cc(C)c2)n(COCc2ccccc2)c(=O)n(O)c1=O", "note": "[Compound 20]", "IC50": "> 111"},
      {"molecule": "CCc1c(C(=O)c2ccccc2)n(COCc2ccccc2)c(=O)n(O)c1=O", "note": "[Compound 17]", "IC50": "> 111"},
      {"molecule": "CCc1c(C(=O)c2ccccc2)n(COCCc2ccc(F)cc2)c(=O)n(O)c1=O", "note": "[Compound 21]", "IC50": "> 111"},
      {"molecule": "CCOCn1c(C(=O)c2cc(C)cc(C)c2)c(CC)c(=O)n(O)c1=O", "note": "[Compound 24]", "IC50": "> 111"}
    ]}
  ]
}
